# Compound activity: PubChem, Johns Hopkins Ion Channel Center
# Kir21 block: inhibitors of mouse Kir2.1 inward-rectifier potassium channel. B-score at 10 µM. P35561. 0.85% of 310,000 active. HEK293-Kir2.1, FluxOR thallium flux fluorescence; stronger effect = lower value. AID 1672;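 active = fluorescence ratio B-score at or below minus 3 SD of library scores, with starting-brightness B-score within 2 SD, cut at about -4.2 in these data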;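 also: channel flux triggered by added potassium and thallium sulfate stimulus; B-score of peak minus minimum fluorescence over baseline after thallium stimulus; more negative B-score means stronger Kir2.1 block with less thallium influx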
# hERG protect: shields human hERG channel from block by proarrhythmic agents. Q12809. CHO-hERG, FluxOR thallium flux, dofetilide IC70 present. activation (rescue from dofetilide block), less the hit threshold, % at 10 µM. 0.51% of 310,000 active. AID 1511;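 active = activation above the mean of controls blocked by dofetilide plus 5 SD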;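 also: thallium influx through hERG after potassium depolarization seen as dye fluorescence rise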
# KCNQ1 inh: human KCNQ1 channel inhibition. 1.3% of 310,000 active. P51787. B-score at 10 µM. CHO-K1 KCNQ1, FluxOR thallium flux fluorescence; stronger effect = higher value;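 active = compounds whose thallium flux B-score, printed positive for inhibition, exceeds three library SD while starting fluorescence stays within three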;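 also: channel opened by potassium depolarization with thallium stimulus after 20 min compound exposure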
# KCNK9 inh: human KCNK9 channel inhibition; HEK293 KCNK9, FluxOR thallium flux fluorescence; stronger effect = lower value; B-score at 10 µM; 1.2% of 310,000 active;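 active = ratio B-score over 3 SD below the library mean, with starting fluorescence within 5 SD of its mean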;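 also: negative B-score means less thallium flux so channel inhibition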
# KCNK3 inh: human KCNK3 channel inhibition, primary screen; O14649; B-score at 10 µM; CHO-KCNK3 thallium flux, FluxOR fluorescence; stronger effect = lower value; 0.84% of 340,000 active;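 active = B-score under library mean minus 4 SD, starting fluorescence ratio at most library mean plus 5 SD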;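 also: more negative B-score means stronger inhibition of thallium flux through KCNK3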
# Target sequence (O14649 whole entry, looked up): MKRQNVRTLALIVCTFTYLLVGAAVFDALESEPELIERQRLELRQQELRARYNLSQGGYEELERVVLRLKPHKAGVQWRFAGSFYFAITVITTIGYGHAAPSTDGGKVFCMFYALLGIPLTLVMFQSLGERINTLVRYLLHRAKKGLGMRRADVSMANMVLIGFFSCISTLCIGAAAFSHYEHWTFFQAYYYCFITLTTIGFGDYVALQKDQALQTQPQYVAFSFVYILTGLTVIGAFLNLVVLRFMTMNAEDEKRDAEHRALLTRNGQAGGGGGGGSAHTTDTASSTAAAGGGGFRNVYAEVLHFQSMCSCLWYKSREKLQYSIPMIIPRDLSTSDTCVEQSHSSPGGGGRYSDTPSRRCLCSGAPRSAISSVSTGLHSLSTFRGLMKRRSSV
# KCNQ1 pot: potentiates or activates the human KCNQ1 potassium channel; B-score at 10 µM; P51787; AID 2648; CHO-K1 KCNQ1, thallium flux FluxOR fluorescence; stronger effect = higher value; 0.35% of 310,000 active;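 active = fluorescence ratio B-score, a plate-corrected score, at least three library SD, with initial intensity B-score within 5 SD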
#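 Assay system: CHO-K1 cells stably expressing KCNQ1; Medium: assay buffer with matched DMSO; Also added: K+/Tl+ depolarizing stimulus; Dosing: single dose; Timing: dye 90 min, compound 20 min, room temperature; Measured by: kinetic FluxOR thallium fluorescence, 10-s 1-Hz baseline, 110-s post-stimulus read; Read-out: peak-minus-minimum fluorescence over initial fluorescence, negative-control normalized, B-scored.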
# * = called active by the depositor; i = inactive; · = not tested or not shown; ! = not active in a repeat. The list is not random: actives were taken first. Their share in the collection is about 3.7%.
SMILES,Kir21 block,hERG protect,KCNQ1 inh,KCNK9 inh,KCNK3 inh,KCNQ1 pot
Fc1cccc(C2NN=C(c3ccccc3)S2)c1 (configuration not stated),0.09,10.5*,i,i,i,i
COc1ccc([N+](=O)[O-])cc1COc1cc(C)cc2oc(=O)cc(-c3ccccc3)c12,1.22,-7.5,i,i,i,i
Cc1cc(S(=O)(=O)Nc2ccc3cn[nH]c3c2)c(C)cc1Cl,-5.19*,-15.3,i,i,i,i
CC(=O)c1c(C)[nH]c(C(=O)COC(=O)c2cc(C)oc2C)c1C,·,·,·,·,i,·
CN(Cc1ccccc1)C(=O)COC(=O)c1ccccc1NS(=O)(=O)c1cccc(N)c1,-0.96,-6.6,i,i,i,i
COc1ccc(NC(=O)C(=O)NNC(=O)COc2ccc(Cl)cc2)c(OC)c1,0.06,16.1*,i,i,i,69*
COc1cccc(OC)c1OCCOCCN1CCN(C)CC1,0.01,18.6*,i,i,i,19*
CCCCCCCCCCCC(=O)NC(C(=O)O)C(O)c1ccccc1 (configuration not stated),-0.05,-4.9,i,i,i,i
Cc1ccc2c(c1)/C(=C/c1ccccc1C)C(=O)N2,0.75,-0.7,i,i,i,i
COc1cccc(NC(=O)C2CCCO2)c1 (configuration not stated),1.08,-3.6,i,i,i,i
O=C(O)C(Cc1ccccc1)N1C(=O)/C(=C/c2cccs2)SC1=S (configuration not stated),·,·,·,·,i,·
Cc1cccc(Nc2nc(-c3ccncc3)cs2)c1,0.95,-8.6,i,i,i,i
CCN1CCN(Cc2ccc(NC(=O)c3cc(NC(=O)c4cc5cccc(OC)c5o4)cc(OC)c3)cc2C(F)(F)F)CC1,0,-32.9,i,i,i,i
Cc1sc(NC(=O)c2ccccc2)c(C(c2ccc(Cl)cc2)N2CCN(CCO)CC2)c1C (configuration not stated),-0.73,-1.9,i,i,i,i
CCCCCCCCCCCCCCCC[n+]1ccccc1,·,·,·,·,-11.2*!,·
CCCc1cc(=O)[nH]c(SCC(=O)N(Cc2ccccc2)C(C)C)n1,0.41,-4.6,i,-6.99*,i,i
CC(C)Cc1c2c([nH]c(=S)c1C#N)CCCC2,-0.85,-2.4,i,i,i,i
Cc1cc(CN2CCN(CC(=O)Nc3cc(C(F)(F)F)ccc3-n3cncn3)CC2)no1,·,·,·,·,i,·
O=C1Nc2ccc(Cl)cc2[C@@](C#CC2CC2)(C(F)(F)F)O1,-0.31,-7.7,i,-8.66*,·,i
O=C(NC(=S)Nc1cccc(Cl)c1N1CCOCC1)c1cccs1,-0.05,17.5*,i,i,i,i
CC(C)(C)C(=O)Nc1ccc(-c2nnc3n2CCCCC3)cc1,-0.55,-3.8,i,i,i,i
N#Cc1cc(C(=O)c2cc(F)ccc2O)cn(-c2nccs2)c1=O,-7.37,-13.1,8*,i,i,i
CN(CC(=O)NCc1cccc(F)c1)C(=O)c1ccco1,1.59,6.5*,i,i,i,i
COc1ccc(/C=C/c2nc(N)nc(-c3ccccc3O)n2)cc1OC,0,-11.8,i,i,i,i
Cc1ccc2c(c1)-c1cc(C)nn1C(c1ccc3c(c1)OCO3)N2 (configuration not stated),-0.43,-9.9,i,-7.58*,i,i
SMILES,Kir21 block,hERG protect,KCNQ1 inh,KCNK9 inh,KCNK3 inh,KCNQ1 pot
CCCCC1(Cc2ccc([N+](=O)[O-])cc2)C(=O)N(c2ccccc2)N(c2ccccc2)C1=O,0,-7.0,8*,i,i,i
Cc1nn(-c2ccccc2)c2nc(C(Cl)(Cl)Cl)[nH]c(=O)c12,2.44,-14.3,i,i,i,12*
CCc1ccc(/C=C/C(=O)C2C(=O)c3ccccc3C2=O)cc1,-1.1,27.6*,i,i,i,28*
COc1ccccc1-c1cc(C(F)(F)F)n2ncc(C(=O)N3CCc4ccccc4C3)c2n1,-0.34,-11.0,i,i,i,i
O=C(Nc1ccccc1Cl)C1CCCN(c2ncnc3c2nc2n3CCCCC2)C1 (configuration not stated),0,-19.5,i,i,i,i
C/C(=C/c1ccccc1)C(=O)N1CCN(c2ccccc2F)CC1,0.63,-2.3,i,i,i,i
CC(=O)Nc1ccc(Nc2nc(-c3ccccc3)nc3ccccc23)cc1,-1.07,-11.3,i,i,i,i
COc1cccc(CC2(CO)CCCN(Cc3c(C)cc(C)cc3-n3cccn3)C2)c1 (configuration not stated),-5.37*,-25.7,i,i,i,i
CC(C)COc1cccc(C(=O)N(CC(=O)Nc2ccccc2C(F)(F)F)Cc2ccco2)c1,·,·,·,·,i,·
COc1ccc(Cc2nnc(SCC(=O)Nc3ccc(N4CCOCC4)cc3)o2)cc1,0.55,-1.1,i,i,i,i
O=C1OC(c2ccc3c(c2)OCO3)N(C(=O)c2ccc(Cl)c(Cl)c2)c2ccccc21 (configuration not stated),-0.55,-7.5,i,-7.52*,i,i
O=C(COC(=O)c1cnccn1)Nc1ncc(C(F)(F)F)cc1Cl,·,·,·,·,i,·
COc1ccc(/C=C2\C(=O)ON=C2c2ccccc2)cc1,0.11,-6.1,i,i,i,i
COc1ccc(C)cc1S(=O)(=O)NNc1nc(C)cc(C)n1,·,·,·,·,i,·
CC(C)CC(C(=O)NC1CCCCC1)N(Cc1cccs1)C(=O)c1snc(C(N)=O)c1N (configuration not stated),0.55,-21.0,8*,i,i,i
OC(CNC1CCCCCC1)COc1cccc2ccccc12 (configuration not stated),-4.93*,-11.8,i,i,i,i
Cc1[nH]c(-c2ccccn2)nc(=S)c1Cl,2.59,51.7*,i,i,i,41*
CN(C)S(=O)(=O)c1cc([N+](=O)[O-])ccc1N1CCCCCC1,-4.62*,-1.5,i,i,i,i
